Screening results from PubChem.
GRK2 inh: blocks RNA aptamer binding to human GRK2 | inhibition of aptamer binding, % at 10 µM | bead flow cytometry, FAM-aptamer displacement from GRK2 | P25098 | 0.59% of 330,000 active;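 active means inhibition of aptamer binding above 40%, roughly 3 SD of noise, on plates passing a quality check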;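 further: median bead fluorescence of bound FAM aptamer so fluorescent compounds give negative values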
Lipid droplet: modulators of hepatic lipid droplet formation | AML12 mouse hepatocytes, oleate lipid droplets, BODIPY imaging | inhibition, % at 6.5 µM | 0.4% of 240,000 active | AID 1656;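 active means lipid droplet intensity inhibited by at least 50%, with more than 500 cells counted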
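Material – AML12 mouse liver cells · Also added – oleate loading, 100 µM · Compound dosing – 6.5 µM single-point dosing · Times – overnight treatment with compound plus oleate · Measured by – fluorescence imaging, 20x objective, two fields per well · Read-out – percent inhibition of filter-corrected integrated lipid droplet intensity per well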
Arrestin-AP2 inh: inhibitors of human beta-arrestin and AP2 interaction; FITC-arrestin peptide / GST-AP2 beads, flow cytometry; AP2 beta2 appendage carries R879A mutation; inhibition, % at 10 µM; 0.31% of 340,000 active;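 active means inhibition above a set limit, near 3 SD of compounds lacking own fluorescence, cut at about 54% in these data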;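 further: plate controls were DMSO wells for no effect and 5 µM unlabelled arrestin peptide for full effect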
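system = GST-tagged AP2 beta2-adaptin appendage (R879A) on 4 µm glutathione beads | reagent = FITC-labelled arrestin peptide probe, 50 nM final | schedule = compound with beads 12 min RT, then probe 1 h RT | signal = HyperCyt-sampled flow cytometry, FL1 channel, ex 488/em 535 nm | read-out = percent response from loss of bead-bound FITC fluorescence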
H9c2 TAG inh: inhibitors of triacylglycerol accumulation; H9c2 cells, Nile Red lipid (TAG) fluorescence; cells loaded with 200 µM oleic acid; inhibition, % at 12.5 µM; 0.66% of 230,000 active; AID 651582;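 active means pattern-corrected inhibition of lipid staining of at least 50% with the nuclear-stain viability signal not falling by more than 50%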;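 further: 0% = DMSO wells and 100% = triacsin C control wells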
NTR1 ag: activates human neurotensin receptor 1; P30989; NTR1-U2OS beta-arrestin-GFP spot imaging, agonist mode; activation, % at 20 µM; 0.17% of 330,000 active; AID 493036;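 active means activation at or above 40% of the spot to cytoplasm intensity ratio, with at least 20 cells analyzed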;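 further: 0% = DMSO without peptide and 100% = 100 nM NTR1 peptide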
Target sequence (P30989 whole entry, looked up): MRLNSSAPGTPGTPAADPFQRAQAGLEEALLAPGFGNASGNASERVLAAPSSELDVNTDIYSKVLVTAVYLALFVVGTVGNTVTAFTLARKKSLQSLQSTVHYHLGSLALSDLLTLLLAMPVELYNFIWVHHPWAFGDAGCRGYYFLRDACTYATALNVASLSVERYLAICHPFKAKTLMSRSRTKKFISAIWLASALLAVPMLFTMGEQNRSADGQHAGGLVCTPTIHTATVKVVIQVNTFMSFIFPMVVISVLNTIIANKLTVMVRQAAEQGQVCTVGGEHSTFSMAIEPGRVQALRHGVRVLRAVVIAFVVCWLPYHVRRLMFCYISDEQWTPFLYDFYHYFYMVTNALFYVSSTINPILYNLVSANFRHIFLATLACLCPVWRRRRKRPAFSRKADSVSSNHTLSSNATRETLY
Beta2AR agonist: human beta-2 adrenergic receptor agonism by FAP. P07550. Am2.2-beta2AR cells, FAP receptor internalization, flow cytometry. response, % (no concentration beside the values). 0.43% of 340,000 active. AID 504454;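 active means response above a set limit, near 3 SD of response in nonfluorescent compounds, cut at about 42% in these data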
GRK2 inh confirm: confirmation of human GRK2 inhibitors displacing RNA aptamer; shares compounds with GRK2 inh; bead-bound GRK2, FAM-aptamer displacement, flow cytometry; aptamer displacement, % at 10 µM; 4% of 2,000 active;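 active means aptamer displacement above 40%, near three times the noise of non-fluorescent compounds, on plates passing quality checks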;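 further: negative values mostly reflect intrinsic compound fluorescence rather than true enhancement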
Aptamer quench SP: counter-screen for GRK2 aptamer inhibitors: fluorescent aptamer quenchers. Carboxyfluorescein RNA aptamer on beads, flow cytometry quenching; stronger effect = lower value. 2,000 tested, under 10 active. fluorescence response (% of DMSO), % at 10 µM. shares compounds with GRK2 inh;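 active means compounds that quench the bead-bound fluorescent RNA probe, cutting fluorescence to under half of the solvent control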;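 further: counterscreen run without GRK2 so only probe quenching by compound is measured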
GRK2 confirm 2: confirmation of human GRK2 inhibitors binding RNA aptamer site | bead-bound GRK2, FAM-aptamer displacement, flow cytometry | shares compounds with GRK2 inh | inhibition of aptamer binding, % at 10 µM | 360 tested, under 10 active;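 active means inhibition of aptamer binding above 40%, about triple the noise seen with nonglowing compounds, on plates passing quality control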;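 further: negative values mostly come from compounds that fluoresce themselves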
FAM quench CP2: aptamer fluorescence quenching in GRK2 counter-screen; shares compounds with GRK2 inh; carboxyfluorescein RNA aptamer beads, flow cytometry quenching; stronger effect = lower value; 360 tested, under 10 active; fluorescence response vs DMSO, % at 10 µM; AID 588494;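 active means response vs DMSO under 50%, meaning signal dropped by over half, treated as fluorescence quencher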;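 further: labelled aptamer on streptavidin beads without GRK2 as a quench counter-screen; 100% = bead fluorescence of DMSO wells and lower means quenching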
* = called active by the depositor; · = no result given. The list is not random: actives were taken first. Their share in the collection is about 2%.

SMILES	GRK2 inh	Lipid droplet	Arrestin-AP2 inh	H9c2 TAG inh	NTR1 ag	Beta2AR agonist	GRK2 inh confirm	Aptamer quench SP	others
CC(C)c1nc(C(=O)N2CCCC(N3CCN(c4cccc(Cl)c4)CC3)C2)cs1 (configuration not stated)	0	-18	15	1	0	5	·	·
O=C1C=C(O)c2cccc(O)c2C1=O	5	6	3	·	4	1	·	·
CCn1nc(C(=O)Nc2cccc(C(F)(F)F)c2)c(Cl)c1Cl	53*	·	-5	21	-1	0	1	102
Cn1c(N)c(C(=O)N/N=C/c2ccccc2)sc1=S	0	3	7	20	3	9	·	·
CSc1ccc(S(=O)(=O)NCc2ccc(C)cc2)cc1	71*	3	-2	·	1	-11	0	102
Cc1ccc(C(CNS(=O)(=O)c2ccccc2)N2CCN(C)CC2)cc1 (configuration not stated)	0	·	14	5	1	13	·	·	GRK2 confirm 2=6;FAM quench CP2=99
Cc1ccc(NC(=O)CC(C)S(=O)(=O)c2ccc3c(c2)NC(=O)CO3)c(Cl)c1 (configuration not stated)	0	0	4	·	1	3	·	·	GRK2 confirm 2=-40;FAM quench CP2=102
CCCCC1(c2ccc(F)cc2)NC(=O)N(CC(=O)Nc2ccc(N3CCOCC3)cc2)C1=O (configuration not stated)	2	·	0	-8	0	-1	·	·
Nc1nc(=S)c2ncn(C3OC(CO)C(O)C3O)c2[nH]1 (configuration not stated)	87*	20	12	·	·	-6	8	101
CCOC(=O)c1cc(CN2CCOCC2)oc1-c1ccccc1	69*	·	8	3	4	-8	2	95
Nn1c(SCc2cccc(F)c2)nnc1-c1ccncc1	3	5	34	-4	0	0	·	·
CCOC(=O)N1CCN(S(=O)(=O)N2CCCC(C(=O)NCc3ccc(OC)cc3)C2)CC1 (configuration not stated)	1	12	-13	·	1	-12	·	·
Cc1cccc(N2CC(C(=O)Nc3ccccc3N3CCOCC3)CC2=O)c1C (configuration not stated)	32	·	-5	10	-2	4	1	100
COc1ccc(/C=C2\CCCc3c2nc2ccccc2c3C(=O)O)cc1OC	0	-5	·	·	0	·	·	·
O=C(Nc1nnc(SCc2ccccc2F)s1)C1=COCCO1	3	-1	-5	-6	-1	-15	·	·
O=S(=O)(Oc1ccc(C(=S)N2CCOCC2)cc1)c1ccc(Cl)cc1	99*	-1	39	-25	1	-3	3	91
CCOC(=O)c1c(-c2cccs2)csc1NC(=O)c1ccncc1	0	·	14	-1	5	3	·	·
O=C(O)CSc1nc2sc3c(c2c(=O)n1-c1ccccc1)CCC3	3	10	5	8	2	-4	·	·	GRK2 confirm 2=-22;FAM quench CP2=104
CCc1nonc1NC(=O)COc1cc(C)c(Cl)c(C)c1	70*	-9	2	·	1	2	-3	97
Cn1c(=O)c2nc3ccccc3nc2n(C)c1=O	1	17	-16	2	0	-3	·	·
CCOC(=O)C1CCCCN1Cc1ccc(F)cc1 (configuration not stated)	75*	1	-1	·	0	-4	0	102
COc1ccc(CNC(=O)C2CC(C)=C(C)CC2C(=O)O)cc1OC (configuration not stated)	0	-1	-5	·	0	-4	·	·	GRK2 confirm 2=6;FAM quench CP2=98
Cc1oc2c(c(C)cc3oc(=O)c(CC(=O)NCCCN4CCCC4=O)c(C)c32)c1C	6	-11	25	·	0	2	0	94
COc1ccc(NC(=O)c2cc3c(Cl)nc4ccccc4c3s2)cc1OC	1	15	-1	·	14	13	·	·
CCCc1cc(Nc2cccc(OC)c2)n2ncnc2n1	2	3	3	·	3	3	·	·
SMILES	GRK2 inh	Lipid droplet	Arrestin-AP2 inh	H9c2 TAG inh	NTR1 ag	Beta2AR agonist	GRK2 inh confirm	Aptamer quench SP	others
CCn1c(SCC(=O)OC)nc2sc3c(c2c1=O)CCC3	9	·	32	·	0	-8	·	·	GRK2 confirm 2=14;FAM quench CP2=100
O=C(COC(=O)Cc1ccc(-c2ccccc2)cc1)NCc1ccc(F)cc1	8	-2	8	·	6	1	-1	99
O=C(CSc1nccc(=O)[nH]1)N1N=C2/C(=C/c3ccco3)CCCC2C1c1ccco1 (configuration not stated)	42*	13	2	-34	0	3	1	98
CC(C)C(C)NC(=O)CSc1ccc(S(=O)(=O)N2CCOCC2)cn1 (configuration not stated)	61*	·	4	4	-1	1	0	100
CC(=O)NS(=O)(=O)c1cccnc1Nc1ccc(Cl)c(Cl)c1	83*	-12	3	9	0	1	-2	105
COCCCNC(=O)Cn1cnc2sc(C)c(S(=O)(=O)N3CC(C)CC(C)C3)c2c1=O (configuration not stated)	0	-14	9	·	-1	-5	·	·
COCCN(C(=O)CSc1n[nH]c(-c2ccccc2)n1)c1c(N)n(Cc2ccccc2)c(=O)[nH]c1=O	3	·	-3	-16	1	16	·	·
O=C(O)c1ccccc1-c1nnc2c(Cl)cc(C(F)(F)F)cn12	7	1	16	·	-1	-4	2	101
Cc1cccc(NC(=O)C(CCC(N)=O)NC(=O)OCc2ccccc2)c1 (configuration not stated)	7	11	8	·	-1	-6	·	·
COc1ccc(C(=O)N/C(=C\c2cccs2)C(=O)N2CCN(C)CC2)cc1OC	3	5	9	·	-1	2	·	·
CC(C)c1ccc(COc2ccc(C(=O)N3CCOCC3)cc2)cc1	6	7	-2	·	1	5	·	·
C/C=C(\C)CN1CCC(Oc2cccc(C(=O)NCc3ccccn3)c2)CC1	0	-2	-4	5	-1	-7	·	·
C=CCSC1=C(C#N)C(c2ccccc2OCC)CC(=O)N1 (configuration not stated)	37	-27	-6	·	0	-8	1	101
COc1ccccc1N1CCN(/N=C/c2ccc(Cl)c([N+](=O)[O-])c2)CC1	100*	-2	4	·	8	9	1	98
